{"source": "ChEMBL document CHEMBL1131143", "about": "“Predictive models for GABAA/benzodiazepine receptor subtypes: studies of quantitative structure-activity relationships for imidazobenzodiazepines at five recombinant GABAA/benzodiazepine receptor subtypes [alphaxbeta3gamma2 (x = 1-3, 5, and 6)] via comparative molecular field analysis” (J Med Chem, 1998)", "assay_type_in_all_cases": "protein-complex assay", "key": {"[1]": {"target": "T1, GABA-A receptor; alpha-6/beta-3/gamma-2 (Homo sapiens, UniProt P18507+P28472+Q16445)", "T1 sequence (Q16445 whole entry, one chain of several)": "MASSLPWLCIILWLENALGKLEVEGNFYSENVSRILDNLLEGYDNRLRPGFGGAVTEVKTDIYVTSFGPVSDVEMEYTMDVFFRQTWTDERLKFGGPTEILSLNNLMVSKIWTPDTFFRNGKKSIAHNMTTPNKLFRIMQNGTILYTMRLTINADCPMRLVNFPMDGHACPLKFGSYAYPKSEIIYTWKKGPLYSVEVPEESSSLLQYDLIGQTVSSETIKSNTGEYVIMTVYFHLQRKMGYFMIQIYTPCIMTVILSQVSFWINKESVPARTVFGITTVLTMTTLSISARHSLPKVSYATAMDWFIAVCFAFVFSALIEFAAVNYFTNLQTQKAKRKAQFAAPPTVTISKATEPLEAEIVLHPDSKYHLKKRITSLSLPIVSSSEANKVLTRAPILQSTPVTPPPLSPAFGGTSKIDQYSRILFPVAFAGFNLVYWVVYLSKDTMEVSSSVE", "test": "Inhibition of Gamma-aminobutyric acid A receptor alpha-6-beta-3-gamma-2 at 1 uM", "method_in_brief": "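Competition binding on Ltk⁻ cells expressing human α6β3γ2, radioligand [³H]Ro 15-4513. Cells scraped into PBS, spun at 3000g, resuspended in 10 mM KH₂PO₄/100 mM KCl pH 7.4. Nonspecific binding with 10⁻⁵ M diazepam; 1 h to equilibrium at 4 °C; filtration, ice-cold buffer wash, scintillation counting.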"}, "[2]": {"target": "T2, GABA-A receptor; alpha-5/beta-3/gamma-2 (Homo sapiens, UniProt P18507+P28472+P31644)", "T2 sequence (P18507 whole entry)": "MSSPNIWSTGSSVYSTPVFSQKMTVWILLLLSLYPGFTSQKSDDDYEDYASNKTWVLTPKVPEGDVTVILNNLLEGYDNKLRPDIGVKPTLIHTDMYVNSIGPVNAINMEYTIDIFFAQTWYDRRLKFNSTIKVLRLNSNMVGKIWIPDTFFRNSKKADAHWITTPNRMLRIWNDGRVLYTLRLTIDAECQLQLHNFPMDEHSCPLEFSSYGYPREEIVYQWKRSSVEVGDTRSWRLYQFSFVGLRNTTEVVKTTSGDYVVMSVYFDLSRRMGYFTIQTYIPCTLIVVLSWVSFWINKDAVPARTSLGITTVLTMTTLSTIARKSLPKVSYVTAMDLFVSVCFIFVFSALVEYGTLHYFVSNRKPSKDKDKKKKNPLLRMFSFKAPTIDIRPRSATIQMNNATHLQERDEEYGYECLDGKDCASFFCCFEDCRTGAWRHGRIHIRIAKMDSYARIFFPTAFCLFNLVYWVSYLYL", "T2 sequence (P28472 whole entry)": "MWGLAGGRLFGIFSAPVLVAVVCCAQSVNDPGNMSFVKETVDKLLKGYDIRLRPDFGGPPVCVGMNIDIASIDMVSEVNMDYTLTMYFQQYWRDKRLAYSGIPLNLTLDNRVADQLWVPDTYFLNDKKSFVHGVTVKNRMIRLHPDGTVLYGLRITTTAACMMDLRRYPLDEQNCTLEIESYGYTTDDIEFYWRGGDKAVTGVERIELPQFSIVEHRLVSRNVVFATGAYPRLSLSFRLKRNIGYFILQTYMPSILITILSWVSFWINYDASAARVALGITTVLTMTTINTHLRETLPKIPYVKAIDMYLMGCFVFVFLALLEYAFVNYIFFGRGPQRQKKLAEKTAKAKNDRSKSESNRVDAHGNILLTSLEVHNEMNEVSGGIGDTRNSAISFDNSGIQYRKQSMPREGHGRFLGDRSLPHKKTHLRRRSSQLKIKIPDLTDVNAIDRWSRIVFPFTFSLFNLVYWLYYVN", "T2 sequence (P31644 whole entry)": "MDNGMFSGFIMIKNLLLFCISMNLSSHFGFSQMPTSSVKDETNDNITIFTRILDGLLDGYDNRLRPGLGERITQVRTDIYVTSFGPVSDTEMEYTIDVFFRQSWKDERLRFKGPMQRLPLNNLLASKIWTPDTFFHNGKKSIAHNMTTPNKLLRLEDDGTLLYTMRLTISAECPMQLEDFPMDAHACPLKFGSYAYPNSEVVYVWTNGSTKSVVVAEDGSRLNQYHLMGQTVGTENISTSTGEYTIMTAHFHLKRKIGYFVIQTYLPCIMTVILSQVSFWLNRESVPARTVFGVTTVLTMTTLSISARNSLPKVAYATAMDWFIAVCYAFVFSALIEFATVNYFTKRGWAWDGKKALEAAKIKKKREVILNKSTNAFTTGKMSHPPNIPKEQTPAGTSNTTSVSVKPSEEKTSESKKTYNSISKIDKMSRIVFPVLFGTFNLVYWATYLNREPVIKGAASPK", "test": "Binding affinity for Gamma-aminobutyric acid A receptor alpha-5-beta-3-gamma-2"}, "[3]": {"target": "T3, GABA-A receptor; alpha-1/beta-3/gamma-2 (Homo sapiens) (UniProt P14867+P18507+P28472)", "test": "Inhibition of GABA-A benzodiazepine receptor alpha-1-beta-3-gamma-2 subunits at 1 uM"}, "[4]": {"target": "GABA-A receptor; alpha-2/beta-3/gamma-2 (Homo sapiens) (UniProt P18507+P28472+P47869)", "test": "Inhibition of GABA-A benzodiazepine receptor alpha-2-beta-3-gamma-2 subunits at 1 uM"}, "[5]": {"target": "GABA-A receptor; alpha-3/beta-3/gamma-2 (Homo sapiens) (UniProt P18507+P28472+P34903)", "test": "Inhibition of GABA-A benzodiazepine receptor alpha-3-beta-3-gamma-2 subunits at 1 uM"}, "[6]": {"target": "T1, GABA-A receptor; alpha-6/beta-3/gamma-2", "test": "Binding affinity against Gamma-aminobutyric acid A receptor alpha-6-beta-3-gamma-2", "method_in_brief": "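Cells scraped into PBS, spun at 3000g, resuspended in 10 mM KH₂PO₄/100 mM KCl pH 7.4. Nonspecific binding with 10⁻⁵ M diazepam; 1 h to equilibrium at 4 °C; filtration, ice-cold buffer wash, scintillation counting.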"}, "[7]": {"target": "T4, GABA-A receptor; alpha-2/beta-3/gamma-2 (Homo sapiens, UniProt P18507+P28472+P47869)", "T4 sequence (P18507 whole entry)": "T2 sequence (P18507 whole entry)", "T4 sequence (P28472 whole entry)": "T2 sequence (P28472 whole entry)", "T4 sequence (P47869 whole entry)": "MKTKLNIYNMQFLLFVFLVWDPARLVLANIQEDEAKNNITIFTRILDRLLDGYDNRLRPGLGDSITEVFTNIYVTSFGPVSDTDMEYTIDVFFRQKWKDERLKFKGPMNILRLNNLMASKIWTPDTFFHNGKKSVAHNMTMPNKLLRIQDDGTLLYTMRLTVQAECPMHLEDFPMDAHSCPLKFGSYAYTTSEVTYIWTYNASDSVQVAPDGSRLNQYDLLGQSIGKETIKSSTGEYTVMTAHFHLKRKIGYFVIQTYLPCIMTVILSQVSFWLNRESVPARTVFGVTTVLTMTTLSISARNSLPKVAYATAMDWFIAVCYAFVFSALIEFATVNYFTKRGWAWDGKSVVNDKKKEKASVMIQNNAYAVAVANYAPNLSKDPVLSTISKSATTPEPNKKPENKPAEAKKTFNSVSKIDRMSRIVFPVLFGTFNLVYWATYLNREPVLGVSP", "test": "Binding affinity for alpha-2-beta-3-gamma-2 GABA-A benzodiazepine receptor subunits"}, "[8]": {"target": "T5, GABA-A receptor; alpha-3/beta-3/gamma-2 (Homo sapiens, UniProt P18507+P28472+P34903)", "T5 sequence (P18507 whole entry)": "T2 sequence (P18507 whole entry)", "T5 sequence (P28472 whole entry)": "T2 sequence (P28472 whole entry)", "T5 sequence (P34903 whole entry)": "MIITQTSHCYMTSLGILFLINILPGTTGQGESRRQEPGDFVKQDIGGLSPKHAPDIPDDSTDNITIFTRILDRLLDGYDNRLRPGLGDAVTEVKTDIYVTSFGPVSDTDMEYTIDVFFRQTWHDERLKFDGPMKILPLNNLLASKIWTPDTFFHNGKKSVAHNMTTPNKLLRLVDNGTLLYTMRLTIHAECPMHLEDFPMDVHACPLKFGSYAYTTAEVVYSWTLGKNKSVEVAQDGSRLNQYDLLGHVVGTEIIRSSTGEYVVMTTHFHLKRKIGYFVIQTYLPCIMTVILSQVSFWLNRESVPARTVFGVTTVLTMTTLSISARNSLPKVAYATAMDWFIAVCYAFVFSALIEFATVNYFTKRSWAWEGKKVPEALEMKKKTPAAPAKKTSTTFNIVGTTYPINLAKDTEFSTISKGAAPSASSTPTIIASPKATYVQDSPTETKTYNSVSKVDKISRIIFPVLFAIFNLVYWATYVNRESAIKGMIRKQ", "test": "Binding affinity against alpha-3-beta-3-gamma-2 GABAA/BzR receptor subtype."}, "[9]": {"target": "T6, GABA-A receptor; alpha-1/beta-3/gamma-2 (Homo sapiens, UniProt P14867+P18507+P28472)", "T6 sequence (P14867 whole entry)": "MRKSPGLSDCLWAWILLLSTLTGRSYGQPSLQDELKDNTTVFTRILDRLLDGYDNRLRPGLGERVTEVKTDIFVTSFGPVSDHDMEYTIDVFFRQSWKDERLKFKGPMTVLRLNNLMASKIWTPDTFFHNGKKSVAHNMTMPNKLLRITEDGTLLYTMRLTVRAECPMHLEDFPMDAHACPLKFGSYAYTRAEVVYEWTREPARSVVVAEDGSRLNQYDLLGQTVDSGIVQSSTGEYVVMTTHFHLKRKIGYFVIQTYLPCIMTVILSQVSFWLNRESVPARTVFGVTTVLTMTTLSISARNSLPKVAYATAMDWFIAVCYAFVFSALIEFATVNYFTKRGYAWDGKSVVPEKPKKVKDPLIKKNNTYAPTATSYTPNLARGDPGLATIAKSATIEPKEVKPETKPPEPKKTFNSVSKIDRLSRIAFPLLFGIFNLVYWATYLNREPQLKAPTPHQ", "T6 sequence (P18507 whole entry)": "T2 sequence (P18507 whole entry)", "T6 sequence (P28472 whole entry)": "T2 sequence (P28472 whole entry)", "test": "Binding affinity against alpha-1-beta-3-gamma-2 GABAA/BzR receptor subtype."}, "[10]": {"target": "T3, GABA-A receptor; alpha-1/beta-3/gamma-2 (Homo sapiens)", "test": "It is the ratio of Ki value for alpha-1-beta-3-gamma-2 to that of alpha-5-beta-3-gamma-2"}, "[11]": {"target": "T4, GABA-A receptor; alpha-2/beta-3/gamma-2", "test": "Binding affinity tested against alpha-2-beta-3-gamma-2 GABAA/BzR receptor subtype."}}}
{"smiles": "C#Cc1ccc2c(c1)C(=O)N1CC[C@H]1c1c(-c3nc(-c4ccccc4)no3)ncn1-2", "values": [{"measurement": "inhibition", "setting": "[1]", "result": 14, "unit": "%"}, {"measurement": "Ki", "setting": "[2]", "result": 374, "unit": "nM"}, {"measurement": "inhibition", "setting": "[3]", "result": 10, "unit": "%"}, {"measurement": "inhibition", "setting": "[4]", "result": 29, "unit": "%"}, {"measurement": "inhibition", "setting": "[5]", "result": 15, "unit": "%"}]}
{"smiles": "CCOC(=O)c1ncn2c1CN(C)C(=O)c1cc(Br)ccc1-2", "values": [{"measurement": "Ki", "setting": "[6]", "result": 22, "unit": "nM"}, {"measurement": "Ki", "setting": "[7]", "result": 27, "unit": "nM"}, {"measurement": "Ki", "setting": "[8]", "result": 13, "unit": "nM"}]}
{"smiles": "C#Cc1ccc2c(c1)C(=O)N1CCC[C@H]1c1c(-c3nc(-c4ccccc4)no3)ncn1-2", "values": [{"measurement": "inhibition", "setting": "[1]", "result": 4, "unit": "%"}, {"measurement": "Ki", "setting": "[2]", "result": 455, "unit": "nM"}, {"measurement": "inhibition", "setting": "[3]", "result": 33, "unit": "%"}, {"measurement": "inhibition", "setting": "[4]", "result": 26, "unit": "%"}, {"measurement": "inhibition", "setting": "[5]", "result": 19, "unit": "%"}]}
{"smiles": "CCc1ccc2c(c1)C(=O)N(C)Cc1c(C(=O)OC(C)(C)C)ncn1-2", "values": [{"measurement": "Ki", "setting": "[6]", "result": 22.9, "unit": "nM"}, {"measurement": "Ki", "setting": "[2]", "result": 1.72, "unit": "nM"}, {"measurement": "Ki", "setting": "[9]", "result": 14.8, "unit": "nM"}, {"measurement": "Ratio", "setting": "[10]", "result": 8.6}, {"measurement": "Ki", "setting": "[8]", "result": 25.3, "unit": "nM"}, {"measurement": "Ki", "setting": "[11]", "result": 56, "unit": "nM"}]}
